Calls of active or inactive are those of the source. The calls are words filed in the database; no cut-off is given here.

From ChEMBL document CHEMBL4673285, “Design, Synthesis, and Biological Evaluation of Linear Aliphatic Amine-Linked Triaryl Derivatives as Potent Small-Molecule Inhibitors of the Programmed Cell Death-1/Programmed Cell Death-Ligand 1 Interaction with Promising Antitumor Effects In Vivo” (J Med Chem, 2020) come the findings set out here.

Data set [1] concerns the target T1, Programmed cell death 1 ligand 1 (Homo sapiens, UniProt Q9NZQ7). Kind of data set: Inhibition of human PD-L1 cocultured in PBMC cells assessed as inhibition of PD1/PDL1 interaction mediated increase in IFN-gamma secretion at 1 uM incubated for 72 hrs by ELISA. Format: cell-based. An outline of the steps: (§1)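 Healthy-donor PBMCs, 1 × 10⁵ per well in RPMI 1640 with 10% FBS, stimulated with anti-CD3/anti-CD28 (1:1, 0.8 μg/mL final) plus PD-L1/Fc at 10 μg/mL final. Compound added at 0.1 or 1 μM final and cocultured 72 h at 37 °C, 5% CO₂. Supernatant IFN-γ measured by ELISA; quadruplicate, mean ± SEM.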
In general terms: An ELISA detects its analyte on a solid surface through an enzyme-linked reagent.

A further data set relates to Raji. Kind of data set: Cytotoxicity against human Raji cells assessed as reduction in cell viability at 100 uM incubated for 24 hrs by Cell-titer glo Luminescent assay. Format: cell-based. In a few lines: (§2)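 Cells (Raji, RAW 264.7 or donor PBMCs) plated at 1 × 10⁴ per well in medium with 10% FBS. Treated for 24 h at 37 °C, 5% CO₂ with 100, 50, 25, 12.5, 6.25 or 3.125 μM compound, or buffer containing 0.2% DMSO. Viability read by CellTiter-Glo luminescence; killing rate = (1 − RLU compound/RLU control) × 100%; triplicate, mean ± SEM.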

The next data set concerns RAW264.7. Kind of data set: Cytotoxicity against mouse RAW264.7 cells assessed as reduction in cell viability at 3.125 to 100 uM incubated for 24 hrs by Cell-titer glo Luminescent assay. Format: cell-based. The settings on record: raw264.7, 24 h, dose 3.125-100 µM. In a few lines:
as §2

Data set [2] in a line: Cytotoxicity against human PBMC cells assessed as reduction in cell viability at 6.3 uM incubated for 24 hrs by Cell-titer glo Luminescent assay. Format: cell-based. In a few lines: as §2
Data set [3] can be described thus: Cytotoxicity against human PBMC cells assessed as reduction in cell viability up to 100 uM incubated for 24 hrs by Cell-titer glo Luminescent assay. Format: cell-based. An outline of the steps: as §2
Data set [4] addresses T1, Programmed cell death 1 ligand 1. The data set can be described thus: Inhibition of human PD-L1 cocultured in PBMC cells assessed as inhibition of PD1/PDL1 interaction mediated increase in IFN-gamma secretion at 0.1 uM incubated for 72 hrs by ELISA. Format: cell-based. In a few lines:
as §1

Data set [5] shares this target. Kind of data set: Binding affinity to human PD-L1 expressed in CHOK1 cells assessed as inhibition of PD1/PDL1 protein-protein interaction at 500 nM incubated for 30 mins by flow cytometry analysis relative to control. Format: cell-based. The settings on record: CHO-K1. In a few lines: (§3)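 CHO-K1-hPD-L1 cells, 5 × 10⁵ per tube in PBS with 2% FBS, incubated with hPD-1/Fc (10 μg/mL final) at 4 °C for 30 min. Compound added at 500 nM final and incubated a further 30 min at 4 °C, then stained with APC anti-human IgG Fc. Percentage of hPD-1-bound cells read by flow cytometry. Blocking efficacy calculated against a no-inhibitor positive control and parental CHO-K1 negative control.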

Data set [6] has the same target. The data set can be described thus: Binding affinity to human PD-L1 expressed in CHOK1 cells assessed as inhibition of PD1/PDL1 protein-protein interaction at 500 nM incubated for 30 mins by flow cytometry analysis. Format: cell-based. To be noted: CHO-K1. An outline of the steps:
as §3

Data set [7] has the same target. Kind of data set: Binding affinity to biotinylated human AVI-PD-L1 by biolayer interferometry. An outline of the steps: (§4)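 Biotinylated human PD-L1/AVI at 10 μg/mL loaded on streptavidin biosensors for 300 s, then baselined. Association with compound at 20 to 0.3125 nM plus 0 nM for 180 s, then dissociation in buffer for 300 s. Data globally fitted to a 1:1 model to give ka and kdis; apparent affinity taken as their ratio.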
On the technique in general: In BLI a coated tip is dipped into the sample, and binding shifts an interference pattern.

Data set [8] has the same target. The data set can be described thus: Binding affinity to biotinylated human AVI-PD-L1 assessed as association constant by biolayer interferometry. In a few lines:
as §4

For data set [9], the target named is T2, Lymphocyte activation gene 3 protein (Homo sapiens) (UniProt P18627).
T2 sequence (whole entry): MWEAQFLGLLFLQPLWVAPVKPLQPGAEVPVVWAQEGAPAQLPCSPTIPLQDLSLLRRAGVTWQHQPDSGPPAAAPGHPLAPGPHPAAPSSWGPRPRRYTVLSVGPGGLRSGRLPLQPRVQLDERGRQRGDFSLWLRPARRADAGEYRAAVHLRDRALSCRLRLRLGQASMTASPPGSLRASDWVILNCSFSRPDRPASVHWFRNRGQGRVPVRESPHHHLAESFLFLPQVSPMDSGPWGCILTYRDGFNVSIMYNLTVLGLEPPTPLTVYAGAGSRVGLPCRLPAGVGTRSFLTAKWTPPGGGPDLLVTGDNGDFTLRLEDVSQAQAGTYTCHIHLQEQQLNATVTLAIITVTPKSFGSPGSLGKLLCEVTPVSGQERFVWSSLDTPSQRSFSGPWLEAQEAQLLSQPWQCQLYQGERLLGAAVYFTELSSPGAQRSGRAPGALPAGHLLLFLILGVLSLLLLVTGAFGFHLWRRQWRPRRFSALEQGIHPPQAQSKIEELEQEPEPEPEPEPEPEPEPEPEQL
Kind of data set: Binding affinity to human Fc-tagged LAG3 at 500 nM measured after 600 sec by biolayer interferometry.

Data set [10] has as its target CD27 antigen (Homo sapiens) (UniProt P26842). Kind of data set: Binding affinity to human Fc-tagged CD27 at 500 nM measured after 600 sec by biolayer interferometry.
Data set [11] addresses Hepatitis A virus cellular receptor 2 (Homo sapiens) (UniProt Q8TDQ0). Kind of data set: Binding affinity to human Fc-tagged TIM3 at 500 nM measured after 600 sec by biolayer interferometry.
The target of data set [12] is Leukocyte surface antigen CD47 (Homo sapiens) (UniProt Q08722). Kind of data set: Binding affinity to human Fc-tagged CD47 at 500 nM measured after 600 sec by biolayer interferometry.
Data set [13] addresses T3, Programmed cell death 1 ligand 2 (Homo sapiens) (UniProt Q9BQ51).
T3 sequence (whole entry): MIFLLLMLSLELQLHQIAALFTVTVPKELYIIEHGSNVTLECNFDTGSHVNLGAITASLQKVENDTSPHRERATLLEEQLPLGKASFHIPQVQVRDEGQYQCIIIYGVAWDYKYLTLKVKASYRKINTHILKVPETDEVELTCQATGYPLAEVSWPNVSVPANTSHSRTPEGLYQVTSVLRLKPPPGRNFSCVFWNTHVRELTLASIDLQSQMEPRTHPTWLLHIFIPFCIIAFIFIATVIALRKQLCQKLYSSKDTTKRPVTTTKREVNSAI
Kind of data set: Binding affinity to human Fc-tagged PDL2 at 500 nM measured after 600 sec by biolayer interferometry.

Data set [14] deals with T1, Programmed cell death 1 ligand 1. The data set can be described thus: Binding affinity to human Fc-tagged PDL1 at 500 nM measured after 600 sec by biolayer interferometry.
The target of data set [15] is Programmed cell death protein 1 (Homo sapiens) (UniProt Q15116). The data set can be described thus: Binding affinity to human Fc-tagged PD1 at 500 nM measured after 600 sec by biolayer interferometry.
For data set [16], the target named is T1, Programmed cell death 1 ligand 1. The data set can be described thus: Binding affinity to biotinylated human AVI-PD-L1 assessed as dissociation rate constant by biolayer interferometry.
The target of data set [17] is Programmed cell death protein 1/Programmed cell death 1 ligand 1 (Homo sapiens, UniProt Q9NZQ7). Kind of data set: Inhibition of PD1-Tag2/PD-L1-Tag1 (unknown origin) protein-protein interaction preincubated for 15 mins followed by addition of anti-Tag1-Eu3+ and anti-Tag2-XL665 measured after 2.5 hrs by HTRF assay. Format: protein-complex assay. In a few lines:
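Commercial HTRF kit. Compound incubated with PD-L1-Tag1 and PD1-Tag2 at rt for 15 min, then anti-Tag1-Eu³⁺/anti-Tag2-XL665 conjugate mix added and incubated 2.5 h at rt.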
A general note: In TR-FRET formats the signal depends on donor and acceptor labels being close together.

Data set [18] deals with T1, Programmed cell death 1 ligand 1. The data set can be described thus: Inhibition of human PD-L1 cocultured in PBMC cells assessed as inhibition of PD1/PDL1 interaction mediated increase in IFN-gamma secretion at 1 uM incubated for 72 hrs by ELISA relative to control. Format: cell-based. An outline of the steps: as §1

T1 sequence (Q9NZQ7 whole entry): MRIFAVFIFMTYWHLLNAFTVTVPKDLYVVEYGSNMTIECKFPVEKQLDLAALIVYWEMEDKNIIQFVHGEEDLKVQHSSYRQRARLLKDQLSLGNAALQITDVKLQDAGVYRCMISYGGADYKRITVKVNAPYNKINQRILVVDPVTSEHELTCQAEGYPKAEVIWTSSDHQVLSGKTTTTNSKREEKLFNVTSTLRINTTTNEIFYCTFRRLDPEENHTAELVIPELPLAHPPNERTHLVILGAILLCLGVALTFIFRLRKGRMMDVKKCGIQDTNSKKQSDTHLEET
Sequence of Programmed cell death protein 1/Programmed cell death 1 ligand 1 (Q15116 whole entry): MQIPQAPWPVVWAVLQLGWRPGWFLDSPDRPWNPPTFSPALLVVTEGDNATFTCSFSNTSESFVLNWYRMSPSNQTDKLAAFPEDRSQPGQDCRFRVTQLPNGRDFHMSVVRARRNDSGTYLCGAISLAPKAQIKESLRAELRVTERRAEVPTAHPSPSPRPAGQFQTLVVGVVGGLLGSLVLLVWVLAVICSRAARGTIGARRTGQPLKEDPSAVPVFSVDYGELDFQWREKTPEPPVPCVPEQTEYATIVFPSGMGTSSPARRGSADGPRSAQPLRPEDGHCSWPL
Sequence of Programmed cell death protein 1/Programmed cell death 1 ligand 1 (Q9NZQ7 whole entry): as the sequence (Q9NZQ7 whole entry) above
Sequence of Leukocyte surface antigen CD47 (Homo sapiens) (Q08722 whole entry): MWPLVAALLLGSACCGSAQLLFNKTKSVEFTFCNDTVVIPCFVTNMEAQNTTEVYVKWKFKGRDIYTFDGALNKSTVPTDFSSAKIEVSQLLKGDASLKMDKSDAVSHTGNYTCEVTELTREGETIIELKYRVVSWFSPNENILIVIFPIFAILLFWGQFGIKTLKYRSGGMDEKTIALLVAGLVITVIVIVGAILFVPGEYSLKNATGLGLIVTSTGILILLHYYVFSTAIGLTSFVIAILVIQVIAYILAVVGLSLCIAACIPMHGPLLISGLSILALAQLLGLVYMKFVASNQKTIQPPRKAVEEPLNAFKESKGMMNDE
Sequence of Programmed cell death protein 1 (Homo sapiens) (Q15116 whole entry): as the sequence (Q15116 whole entry) above
Sequence of Hepatitis A virus cellular receptor 2 (Homo sapiens) (Q8TDQ0 whole entry): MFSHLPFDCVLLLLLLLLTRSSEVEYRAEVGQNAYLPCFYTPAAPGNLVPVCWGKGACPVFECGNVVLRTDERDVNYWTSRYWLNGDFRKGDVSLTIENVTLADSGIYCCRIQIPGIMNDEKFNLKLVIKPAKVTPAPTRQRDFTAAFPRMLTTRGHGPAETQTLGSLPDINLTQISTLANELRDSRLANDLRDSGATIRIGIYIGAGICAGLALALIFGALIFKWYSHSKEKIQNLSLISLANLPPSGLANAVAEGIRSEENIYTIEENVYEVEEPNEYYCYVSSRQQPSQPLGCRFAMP
Sequence of CD27 antigen (Homo sapiens) (P26842 whole entry): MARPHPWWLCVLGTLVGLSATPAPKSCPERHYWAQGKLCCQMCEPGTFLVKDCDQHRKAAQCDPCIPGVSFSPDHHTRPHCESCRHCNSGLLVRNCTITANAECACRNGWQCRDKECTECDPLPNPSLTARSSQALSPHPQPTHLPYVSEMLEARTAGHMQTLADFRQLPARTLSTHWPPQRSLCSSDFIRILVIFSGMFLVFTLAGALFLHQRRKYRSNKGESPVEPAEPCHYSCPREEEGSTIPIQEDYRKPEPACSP

In general, inhibition refers to the relative decrease from the control value, in per cent. Consider `Cc1c(CNc2ccc(CN[C@H](CO)C(=O)O)c(OCc3cccc(C#N)c3)c2)cccc1-c1ccccc1`, for which the inhibition entry in data set [1] and in data set [4] was “inactive” throughout. In addition, the Activity entry (with Raji; with RAW264.7; in data set [2]; in data set [3]) was “Non-Toxic” throughout. Besides, in data set [5], the Efficacy was 96.1%. In addition, the result in data set [6] and in data set [14] was Active. Moreover, the Dissociation constant (KD) in [7] is 1.81 10^-9M. For the same compound, in [8], the association rate constant (kon) is 6.51 10^5/M/s. For the same compound, the outcome in data set [9], in data set [10], in data set [11], in data set [12], in data set [13] and in data set [15] was inactive. The koff in data set [16] was 1.18 10^-3/s.

As usually defined, the IC50 is the concentration that inhibits the measured activity by half. Low readings indicate higher potency, high ones lower potency. Consider `N#Cc1cccc(COc2cc(NCc3cccc(-c4ccccc4)c3Br)ccc2CN[C@H](CO)C(=O)O)c1`, for which it took 637 nM to reach half-maximal inhibition in data set [17] (IC50).

Compound `Cc1cc(NCc2cccc(-c3ccccc3)c2C)cc(OCc2cncc(C#N)c2)c1CN[C@H](CO)C(=O)O` came in with an IC50 in data set [17] of 436 nM.

The compound `Cc1c(CNc2cc(OCc3cncc(C#N)c3)c(CN[C@H](CO)C(=O)O)cc2Cl)cccc1-c1ccc2c(c1)OCCO2` had an IC50 in data set [17] of 131 nM. This IC50 lies about 3.3-fold lower than the previous one.

In turn, `Cc1c(CNc2cc(OCc3cncc(C#N)c3)c(CN[C@H](CO)C(=O)O)cc2Cl)cccc1-c1ccccc1` returned an IC50 in data set [17] of 26 nM. This IC50 is about 5-fold lower than that of the compound before.

`Cc1cc(CN[C@@H](CO)C(=O)O)c(OCc2cncc(C#N)c2)cc1NCc1cccc(-c2ccccc2)c1C` came in with an IC50 in data set [17] of 23 nM.

As to `Cc1c(CNc2ccc(CN[C@H](CO)C(=O)O)c(OCc3cncc(C#N)c3)c2)cccc1-c1ccccc1`, the Activity result (in the data set on Raji; in the data set with RAW264.7; in data set [2]; in data set [3]) was “Non-Toxic” in each case. The inhibition in data set [18] came to 42.5%. For the same compound, in data set [4], the inhibition entry is “inactive”. In data set [5], the Efficacy came to 95.9%. The outcome in data set [6] was Active. Moreover, the Dissociation constant (KD) in data set [7] was 2.96 10^-10M. Further, the association rate constant (kon) in data set [8] is 8.49 10^5/M/s. In addition, the koff in data set [16] was 2.51 10^-4/s.

In data set [17], `Cc1cc(CN[C@H](CO)C(=O)O)c(OCc2cncc(C#N)c2)cc1NCc1cccc(-c2ccccc2)c1Br` showed an IC50 of 31 nM.

The compound `Cc1c(CN(C)c2ccc(CN[C@H](CO)C(=O)O)c(OCc3cccc(C#N)c3)c2)cccc1-c1ccccc1` showed an IC50 in [17] of more than 100000 nM.

`Cc1cc(CN[C@H](CO)C(=O)O)c(OCc2cncc(C#N)c2)cc1NCc1cccc(-c2ccc3c(c2)OCCO3)c1C` yielded an IC50 in [17] of 44 nM. This lies in the double-digit nanomolar range.

As to `Cc1cc(NCc2cccc(-c3ccccc3)c2C)cc(OCc2cccc(C#N)c2)c1CN[C@H](CO)C(=O)O`, in [17], half-maximal inhibition (IC50) required 363 nM.

Regarding `Cc1cc(CN2C[C@@H](O)CC2=O)c(OCc2cncc(C#N)c2)cc1NCc1cccc(-c2ccccc2)c1C`, in data set [17], inhibition was half-maximal at 1330 nM (IC50).

For `Cc1cc(CN[C@H](CCO)C(=O)O)c(OCc2cncc(C#N)c2)cc1NCc1cccc(-c2ccccc2)c1C`, half-maximal inhibition in data set [17] (IC50) required 36 nM.

For `COc1cc(NCc2cccc(-c3ccccc3)c2C)c(C)cc1CN[C@H](CO)C(=O)O`, the IC50 in [17] stood at 253 nM.

With `Cc1cc(CN[C@H](CO)C(=O)O)c(OCc2ccccc2)cc1NCc1cccc(-c2ccccc2)c1C`, in data set [17], the IC50 is 2580 nM.

With `COc1cc(NCc2cccc(-c3ccccc3)c2C)c(Cl)cc1CN[C@H](CO)C(=O)O`, the Activity entry (with RAW264.7; in data set [2]; in data set [3]) was “Non-Toxic” each time. Further, in data set [18], the inhibition was 40.9%. For the same compound, in data set [4], the inhibition entry was “inactive”. Moreover, the Efficacy in data set [5] was found to be 98.6%. Besides, the result in data set [6] was Active. In data set [7], the Dissociation constant (KD) is 5.15 10^-10M. In data set [8], the association rate constant (kon) was 1.29 10^6/M/s. In addition, the koff in data set [16] was 6.64 10^-4/s.

Compound `N#Cc1cncc(COc2cc(NCc3cccc(-c4ccccc4)c3Br)ccc2CN[C@H](CO)C(=O)O)c1` displayed a concentration for half-maximal inhibition (IC50) in [17] of 206 nM.
